Test results published in ChEMBL document CHEMBL1142964, “Synthesis and biological evaluation of [18F]bicalutamide, 4-[76Br]bromobicalutamide, and 4-[76Br]bromo-thiobicalutamide as non-steroidal androgens for prostate cancer imaging” (J Med Chem, 2007).

Tests used:
Kidney [1] = assay: Biodistribution in kidney of iv dosed testis-intact Sprague-Dawley rat after 1 hr block; format: ADME, organism-based; details: in vivo
How it was run: (§1)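 76Br-tracer in 10% ethanol-saline, given iv by tail vein to mature male Sprague-Dawley rats (250 g) castrated 7 days before. Doses were 4 µCi/animal (1 h) and 7 µCi/animal (18 h). Block group used testes-intact rats, with the AR saturated by endogenous androgen. Five animals per group. Tissues were excised, weighed, saline-washed, blotted and counted. %ID/g was taken against injected-dose standards.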

[2] = Biodistribution in kidney of iv dosed Sprague-Dawley rat after 18 hrs; format: ADME, organism-based; details: read-out: Drug uptake; how it was run: as §1
Kidney [3] = assay: Biodistribution in kidney of iv dosed testis-intact Sprague-Dawley rat after 18 hrs block; format: ADME, organism-based; details: in vivo; how it was run: as §1
[4] = Biodistribution in blood of iv dosed CWR22 tumor bearing mouse with 17alpha-methyltestosterone-induced androgen block after 90 min; format: ADME, organism-based; details: human, read-out: Drug uptake
How it was run: (§2)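 Mature male mice (25 g) bearing flank CWR22 prostate tumors received DES (0.2 mg in 0.1 mL sesame oil, sc) 24 and 3 h before the tracer. 76Br-tracer, 6 µCi/animal in 10% ethanol-saline, was given iv by tail vein. Mice were killed at 30 or 90 min. Block set was co-injected with 8 µg 17α-methyltestosterone. Five animals per point. Results are %ID/g.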

[5] = Biodistribution in liver of iv dosed CWR22 tumor bearing mouse after 30 min; format: ADME, organism-based; details: human, read-out: Drug uptake; how it was run: as §2
[6] = Biodistribution in liver of iv dosed CWR22 tumor bearing mouse after 60 min; format: ADME, organism-based; details: human, read-out: Drug uptake
[7] = Biodistribution in liver of iv dosed CWR22 tumor bearing mouse with 17alpha-methyltestosterone-induced androgen block after 90 min; format: ADME, organism-based; details: human, in vivo, 1.5 h; how it was run: as §2
[8] = Biodistribution in kidney of iv dosed CWR22 tumor bearing mouse after 30 min; format: ADME, organism-based; details: human, read-out: Drug uptake; how it was run: as §2
[9] = Biodistribution in kidney of iv dosed CWR22 tumor bearing mouse after 60 min; format: ADME, organism-based; details: human, read-out: Drug uptake
[10] = Biodistribution in kidney of iv dosed CWR22 tumor bearing mouse with 17alpha-methyltestosterone-induced androgen block after 90 min; format: ADME, organism-based; details: human, in vivo, 1.5 h; how it was run: as §2
[11] = Biodistribution in muscle of iv dosed CWR22 tumor bearing mouse after 30 min; format: ADME, organism-based, Muscle tissue; details: human, read-out: Drug uptake; how it was run: as §2
[12] = Biodistribution in muscle of iv dosed CWR22 tumor bearing mouse after 60 min; format: ADME, organism-based, Muscle tissue; details: human, read-out: Drug uptake
[13] = Biodistribution in prostate of iv dosed CWR22 tumor bearing mouse with 17alpha-methyltestosterone-induced androgen block after 90 min; format: ADME, organism-based, Prostate gland; details: human, read-out: Drug uptake; how it was run: as §2
[14] = Biodistribution in muscle of iv dosed CWR22 tumor bearing mouse with 17alpha-methyltestosterone-induced androgen block after 90 min; format: ADME, organism-based; details: human, read-out: Drug uptake; how it was run: as §2
[15] = Biodistribution in prostate of iv dosed CWR22 tumor bearing mouse after 30 min; format: ADME, organism-based, Prostate gland; details: human, read-out: Drug uptake; how it was run: as §2
[16] = Biodistribution in prostate of iv dosed CWR22 tumor bearing mouse after 60 min; format: ADME, organism-based, Prostate gland; details: human, read-out: Drug uptake
[17] = Biodistribution in tumor of iv dosed CWR22 tumor bearing mouse after 30 min; format: ADME, organism-based; details: human, read-out: Drug uptake; how it was run: as §2
[18] = Biodistribution in tumor of iv dosed CWR22 tumor bearing mouse after 60 min; format: ADME, organism-based; details: human, read-out: Drug uptake
[19] = Biodistribution in tumor of iv dosed CWR22 tumor bearing mouse with 17alpha-methyltestosterone-induced androgen block after 90 min; format: ADME, organism-based; details: human, in vivo, 1.5 h; how it was run: as §2
[20] = Ratio of drug uptake in prostate to muscle in iv dosed Sprague-Dawley rat after 1 hr; format: ADME, organism-based, Prostate gland; details: in vivo
How it was run: (§3)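 Castrated male Sprague-Dawley rats were dosed iv (tail vein) with 4 µCi 76Br-tracer in 10% ethanol-saline and killed at 1 h, five per group. Tissues were weighed and counted and %ID/g calculated against dose standards. Ratios are prostate %ID/g over blood or muscle %ID/g.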

[21] = Ratio of drug uptake in prostate to blood in iv dosed Sprague-Dawley rat after 1 hr; format: ADME, organism-based, Prostate gland; how it was run: as §3
Blood [22] = assay: Biodistribution in blood of iv dosed testis-intact Sprague-Dawley rat after 1 hr block; format: ADME, organism-based; details: in vivo; how it was run: as §1
[23] = Biodistribution in blood of iv dosed Sprague-Dawley rat after 1 hr; format: ADME, organism-based; details: read-out: Drug uptake; how it was run: as §1
[24] = Biodistribution in blood of iv dosed Sprague-Dawley rat after 18 hrs; format: ADME, organism-based; details: read-out: Drug uptake; how it was run: as §1
Blood [25] = assay: Biodistribution in blood of iv dosed testis-intact Sprague-Dawley rat after 18 hrs block; format: ADME, organism-based; details: in vivo; how it was run: as §1
[26] = Biodistribution in liver of iv dosed Sprague-Dawley rat after 1 hr; format: ADME, organism-based; details: read-out: Drug uptake; how it was run: as §1
[27] = Biodistribution in liver of iv dosed testis-intact Sprague-Dawley rat after 1 hr block; format: ADME, organism-based; details: male, read-out: Drug uptake; how it was run: as §1
[28] = Biodistribution in liver of iv dosed Sprague-Dawley rat after 18 hrs; format: ADME, organism-based; details: read-out: Drug uptake; how it was run: as §1
Liver = assay: Biodistribution in liver of iv dosed testis-intact Sprague-Dawley rat after 18 hrs block; format: ADME, organism-based; details: in vivo; how it was run: as §1
[29] = Biodistribution in kidney of iv dosed Sprague-Dawley rat after 1 hr; format: ADME, organism-based; details: read-out: Drug uptake; how it was run: as §1
[30] = Biodistribution in muscle of iv dosed Sprague-Dawley rat after 1 hr; format: ADME, organism-based, Muscle tissue; details: read-out: Drug uptake; how it was run: as §1
Muscle tissue [31] = assay: Biodistribution in muscle of iv dosed testis-intact Sprague-Dawley rat after 1 hr block; format: ADME, organism-based; details: in vivo; how it was run: as §1
[32] = Biodistribution in muscle of iv dosed Sprague-Dawley rat after 18 hrs; format: ADME, organism-based, Muscle tissue; details: read-out: Drug uptake; how it was run: as §1
Muscle tissue [33] = assay: Biodistribution in muscle of iv dosed testis-intact Sprague-Dawley rat after 18 hrs block; format: ADME, organism-based; details: in vivo; how it was run: as §1
[34] = Biodistribution in bone of iv dosed Sprague-Dawley rat after 1 hr; format: ADME, organism-based, Bone element; details: read-out: Drug uptake; how it was run: as §1
Bone [35] = assay: Biodistribution in bone of iv dosed testis-intact Sprague-Dawley rat after 1 hr block; format: ADME, organism-based, Bone element; details: in vivo; how it was run: as §1
[36] = Biodistribution in bone of iv dosed Sprague-Dawley rat after 18 hrs; format: ADME, organism-based, Bone element; details: read-out: Drug uptake; how it was run: as §1
Bone [37] = assay: Biodistribution in bone of iv dosed testis-intact Sprague-Dawley rat after 18 hrs block; format: ADME, organism-based, Bone element; details: in vivo; how it was run: as §1
[38] = Biodistribution in prostate of iv dosed Sprague-Dawley rat after 1 hr; format: ADME, organism-based, Prostate gland; details: read-out: Drug uptake; how it was run: as §1
Prostate gland [39] = assay: Biodistribution in prostate of iv dosed testis-intact Sprague-Dawley rat after 1 hr block; format: ADME, organism-based; details: in vivo; how it was run: as §1
[40] = Biodistribution in prostate of iv dosed Sprague-Dawley rat after 18 hrs; format: ADME, organism-based, Prostate gland; details: read-out: Drug uptake; how it was run: as §1
Prostate gland [41] = assay: Biodistribution in prostate of iv dosed testis-intact Sprague-Dawley rat after 18 hrs block; format: ADME, organism-based; details: in vivo; how it was run: as §1
[42] = Biodistribution in blood of iv dosed CWR22 tumor bearing mouse after 30 min; format: ADME, organism-based; details: human, read-out: Drug uptake; how it was run: as §2
[43] = Biodistribution in blood of iv dosed CWR22 tumor bearing mouse after 60 min; format: ADME, organism-based; details: human, in vivo, 1 h
Androgen receptor = molecular target: T1, Androgen receptor (Rattus norvegicus, UniProt P15207); assay: Binding affinity to rat AR
T1 sequence (P15207 whole entry): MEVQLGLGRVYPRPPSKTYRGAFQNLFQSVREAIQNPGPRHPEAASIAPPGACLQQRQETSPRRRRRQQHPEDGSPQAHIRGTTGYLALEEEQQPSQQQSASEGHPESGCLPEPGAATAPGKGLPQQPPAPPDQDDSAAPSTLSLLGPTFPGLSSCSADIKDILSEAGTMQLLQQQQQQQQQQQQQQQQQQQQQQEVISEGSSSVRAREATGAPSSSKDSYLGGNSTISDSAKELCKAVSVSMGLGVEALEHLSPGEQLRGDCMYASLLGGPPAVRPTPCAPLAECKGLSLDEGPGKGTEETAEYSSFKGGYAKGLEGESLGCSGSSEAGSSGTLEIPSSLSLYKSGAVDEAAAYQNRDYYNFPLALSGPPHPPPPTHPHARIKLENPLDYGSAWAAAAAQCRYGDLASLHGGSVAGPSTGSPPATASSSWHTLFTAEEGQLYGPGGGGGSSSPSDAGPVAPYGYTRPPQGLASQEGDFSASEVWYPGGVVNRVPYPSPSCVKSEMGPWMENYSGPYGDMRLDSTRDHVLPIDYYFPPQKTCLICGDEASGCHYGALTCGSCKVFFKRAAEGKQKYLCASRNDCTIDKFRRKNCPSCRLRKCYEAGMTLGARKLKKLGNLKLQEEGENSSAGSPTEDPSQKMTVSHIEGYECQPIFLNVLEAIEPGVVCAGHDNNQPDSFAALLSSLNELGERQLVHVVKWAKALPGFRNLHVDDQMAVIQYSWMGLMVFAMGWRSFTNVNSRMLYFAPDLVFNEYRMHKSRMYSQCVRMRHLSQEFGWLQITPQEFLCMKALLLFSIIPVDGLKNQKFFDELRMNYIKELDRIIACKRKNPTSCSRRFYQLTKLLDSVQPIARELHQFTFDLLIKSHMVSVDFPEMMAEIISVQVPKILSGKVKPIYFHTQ

CC(O)(CS(=O)(=O)c1ccc([76Br])cc1)C(=O)Nc1ccc(C#N)c(C(F)(F)F)c1 (stereo not given)
Drug uptake (Kidney [1]): 1 % ID/g
tissue uptake at 18 h [2]: 0.36 %ID/g
Drug uptake (Kidney [3]): 0.26 % ID/g
tissue uptake at 1.5 h [4]: 3 %ID/g
tissue uptake at 0.5 h [5]: 15 %ID/g
tissue uptake at 1 h [6]: 18 %ID/g
Drug uptake [7]: 14 % ID/g
tissue uptake at 0.5 h [8]: 7.2 %ID/g
tissue uptake at 1 h [9]: 7.8 %ID/g
Drug uptake [10]: 7.6 % ID/g
tissue uptake at 0.5 h [11]: 2.5 %ID/g
tissue uptake at 1 h [12]: 2.9 %ID/g
tissue uptake at 1.5 h [13]: 3.4 %ID/g
tissue uptake at 1.5 h [14]: 2.8 %ID/g
tissue uptake at 0.5 h [15]: 2.2 %ID/g
tissue uptake at 1 h [16]: 2.8 %ID/g
tissue uptake at 0.5 h [17]: 2.5 %ID/g
tissue uptake at 1 h [18]: 3.8 %ID/g
Drug uptake [19]: 4.5 % ID/g
Ratio [20]: 2.9
Kp at 1 h [21]: 1.8
Drug uptake (Blood [22]): 0.62 % ID/g
tissue uptake at 1 h [23]: 0.56 %ID/g
tissue uptake at 18 h [24]: 0.34 %ID/g
Drug uptake (Blood [25]): 0.29 % ID/g
tissue uptake at 1 h [26]: 2.1 %ID/g
tissue uptake at 1 h [27]: 2.5 %ID/g
tissue uptake at 18 h [28]: 0.56 %ID/g
Drug uptake (Liver): 0.36 % ID/g
tissue uptake at 1 h [29]: 1 %ID/g
tissue uptake at 1 h [30]: 0.34 %ID/g
Drug uptake (Muscle tissue [31]): 0.38 % ID/g
tissue uptake at 18 h [32]: 0.15 %ID/g
Drug uptake (Muscle tissue [33]): 0.11 % ID/g
tissue uptake at 1 h [34]: 0.28 %ID/g
Drug uptake (Bone [35]): 0.31 % ID/g
tissue uptake at 18 h [36]: 0.13 %ID/g
Drug uptake (Bone [37]): 0.12 % ID/g
tissue uptake at 1 h [38]: 1 %ID/g
Drug uptake (Prostate gland [39]): 0.68 % ID/g
tissue uptake at 18 h [40]: 0.27 %ID/g
Drug uptake (Prostate gland [41]): 0.22 % ID/g
tissue uptake at 0.5 h [42]: 2.7 %ID/g
Drug uptake [43]: 3.5 % ID/g

CC(O)(CS(=O)(=O)c1ccc(Br)cc1)C(=O)Nc1ccc(C#N)c(C(F)(F)F)c1 (stereo not given)
Kd (Androgen receptor): 110 nM
